Test results reported in the EternaBench riboswitch data.

System: MS2 coat protein
Experiment: apparent Kd, MS2 coat protein; higher = weaker binding; RNA-MaP array; theophylline 2 mM where present
Procedure, shortened: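 Designs were transcribed by stalled E. coli RNA polymerase on Illumina sequencing-chip clusters. They were titrated with SNAP-549-labelled MS2 coat protein from 0.7 or 1.5 nM, doubling to 3 µM, in 100 mM Tris-HCl pH 7.5, 80 mM KCl, 4 mM MgCl2, BSA, DTT, yeast tRNA and Tween-20, without and then with constant ligand. The apparent Kd is the median of filtered per-cluster fits after normalisation of green signal to red-channel RNA signal and control-cluster median Fmax.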

[1] = designed as: ON switch for theophylline, no ligand
[2] = ligand present: theophylline, designed as: ON switch for theophylline
[3] = designed as: OFF switch for theophylline, no ligand
[4] = ligand present: theophylline, designed as: OFF switch for theophylline

| Sequence | apparent Kd [1] [nM] | apparent Kd [2] [nM] | apparent Kd [3] [nM] | apparent Kd [4] [nM] |
| --- | --- | --- | --- | --- |
| UCUUACUUGGUAGAUACCAGCGUGUUAUCUUUCUUUUGACAUGAGGAUCACCCAUGUAUAUGCCCUUGGCAGCUGCAUAGUGUGU | 34.9 | 35.1 |  |  |
| GUGAGGUUUGAUGAUACCAGAUGUGGUGGGAACAUGAGGAUCACCCAUGUUGUGAAACAGGUCCCUUGGCAGCAUGAGAGAGCUU | 47.8 | 44.3 |  |  |
| ACAUAGAGAUUAAUCGUGGGCAUACUCGAUACCAGUAUUUUAACCUACCCUUGGCAGCGACAUGAGGAUCACCCAUGUGAGAUGA |  |  | 22.2 | 39.5 |
| ACGAUAGGACAUGAGGAUCACCCAUGUGAUACCAGCCUGGAAACAGGCCCUUGGCAGCACAAAUACUCCAGAAACCUAUCGAAUA |  |  | 281 | 226 |
| ACCAGCACACAUGAUACCAGCGACAUGAGGAUCACCCAUGUACGGCGUGUAUCGAAAGGUUGCCCUUGGCAGCAUGAUAGUGCUA |  |  | 12.8 | 129 |
| GCACCAGGUACGGAUACCAGCUAUAGGCCCUAUGGGCGACAUGAGGAUCACCCAUGUAAUGGCCCUUGGCAGCUGUACCUGGUGC | 169 | 11.3 |  |  |
| AGACAUGAGGAUCACCCAUGUAGCACGGAUACCAGAUCCAGAUUUAUCCCUUGGCAGCUGUGGUACAGCGUUGCAACGCUCCUAG |  |  | 18.8 | 29.4 |
| GAUGAUAUUGCAGAUACCAGACACAUGAGGAUCACCCAUGUCGUUGGGUAGCUGGGUCGUGUCCCUUGGCAGCUGCGAUAUCAUC |  |  | 23.3 | 138 |
| AUAUGAUCAUGUGAUACCAGAAAUGGUAGUCUUCACUGGAUUACAUGAGGAUCACCCAUGUUCCCUUGGCAGCAUAUGAUCAUAU |  |  | 43.6 | 259 |
| UCGUGUGUUUCGGAUACCAGUGUGGUCGAUACAUGAGGAUCACCCAUGUGAGAGGAGGUACACCCUUGGCAGCUGGCUGUUGCGG | 72 | 86.4 |  |  |
| AGACAUGAGGAUCACCCAUGUAGCAUGGAUACCAGAUGUAGAUUUGUCCCUUGGCAGCUGUGGUAAAGUGAUGCAUUGCUCCUAG |  |  | 45.2 | 45.2 |
| AAAAUAAAUAAAACACGUAACAUGAAGGAUACCAGCCAGAAAACUGGCCCUUGGCAGCCUCUACAUGAGGAUCACCCAUGUCGUG | 305 | 28 |  |  |
| AAAUAAAUCACAUGAGGAUCACCCAUGGAUACCAGGCCUGGAAACAGCCCUUGGCAGCCACAUGAGGAUCACCCAUGUGCUAAUA |  |  | 213 | 219 |
| UCCUCCUCCGGAAGGAGGAGGAGUUGCGAUACCAGCCCGGAAACGGGCCCUUGGCAGCGCACAUGAGGAUCACCCAUGUCAUGUU |  |  | 18.4 | 24.1 |
| ACUUCAUGAGGUGAUACCAGCCAAUGACAUGAGGACAUGAGGAUCACCCAUGUUUAUGUAGGCCCUUGGCAGCAUUGUAACAUGA | 59.4 | 52.3 |  |  |
| AGACAUGAGGAUCACCCAUGUAGUAUGGAUACCAGAUCCAGAUUUAUCCCUUGGCAGCUGUGGUACAGCGAUGGAUUGCUCCUAG |  |  | 38 | 39.8 |
| ACAUGAGGAUCACCCAUGUCUGCCACUGAUACCAGCGGAAGAAAACGCCCUUGGCAGCAGAACAUGAGGAUCACCCAUGUAGGCU | 274 |  |  |  |
| GGCCUUGCGGGCGCCCGCAAGGCCGCGGAUACCAGCGAGGUCCAUCGCCCUUGGCAGCCGAACAUGAGGAUCACCCAUGUCGGUU | 11 | 13.4 |  |  |
| GCAAUACAUGAGGAUCACCCAUGUGCAGAUACCAGAGGUGCGUGCCUCCCUUGGCAGCUGCGACGCUCUGGAAGCUUGUGUGUCU |  |  | 19.4 | 25.2 |
| AUUUAUAGUUGUGAUACCAGACUUACAUGAGGAUCACCCAUGUUACUUAAAUGUUUUGAUGUCCCUUGGCAGCACUGUUUUUUUA |  |  | 16.6 |  |

| Sequence | apparent Kd [1] [nM] | apparent Kd [2] [nM] | apparent Kd [3] [nM] | apparent Kd [4] [nM] |
| --- | --- | --- | --- | --- |
| UGACAUUGCUCAGAUACCAGACAUGAGGAUCACCCAUGUGCCAAACGUACAAUAAUAAAUGUCCCUUGGCAGCUGAGCAAUGUCU |  |  | 11.3 | 101 |
| GCUUGGGUGGCCCAGCCCUGGCAGGGCGAUACCAGCACGGUAACGUGCCCUUGGCAGCGCACAUGAGGAUCACCCAUGUGGUGCG |  |  | 127 | 266 |
| AAACGUUGCUCAGAUACCAGACAUGAGGAUCACCCAUGUACCGAGGUACCCGAAAGGAAUGUCCCUUGGCAGCUGAGCAACGAAA |  |  | 11 | 123 |
| ACCUACACGGAGACGUGUAGGAGUAAUGAUACCAGCAUGGAGACAUGCCCUUGGCAGCGUUACAUGAGGAUCACCCAUGUACGUU |  |  | 10.2 | 14.1 |
| ACGAUACGACAUGAGGAUCACCCAUGUGAUACCAGCCUGGAAACAGGCCCUUGGCAGCACAAAUACUCCAGAAACGUAUCGAAAA |  |  | 204 | 469 |
| UGACAUUGCUGCGAUACCAGACAUGAGGAUCACCCAUGUACCAAGGUACCCGAAAGGAAUGUCCCUUGGCAGCGCAGCAAUGUCU |  |  | 9.4 | 21.2 |
| CGUGUGCGUUCUGAUACCAGAGACAUGAGGAUCACCCAUGUCCGAUCGUCCUGCCUCAGACUCCCUUGGCAGCAGGUUUUGUGCU |  |  | 45.7 | 60.9 |
| CGUGAUCCCUGUGAUACCAGAAGUACAUGAGGAUCACCCAUGUCAAACACAAAACCAAGCUUCCCUUGGCAGCAUAGUCGUUAAG | 238 | 1310 |  |  |
| ACGACGCAUAGUGAUACCAGUAGAACAUGAGGAUCACCCAUGUCUGUGACGCACAAAUUCUGCCCUUGGCAGCACUAUGCGUCAG | 11.4 | 33.3 |  |  |
| AUCGUACCUAAUGAUACCAGCAAGUGAUCAUAACAUGAGGAUCACCCAUGUAAUCAGUGAUGCCCUUGGCAGCAUAAUCGUUACA | 163 | 127 |  |  |
| ACAUGAGGAUCCGAUACCAGCCACAUGAGGAUCACCCAUGUAGUACAUGAGGAUCACCCAGGCCCUUGGCAGCGGACAUGAGGAU |  |  | 178 | 1900 |
| CUGCCAUGCAGAGAUACCAGUGCGCUCAGCACAUGAGGAUCACCCAUGUUGGCUGCCGAUCACCCUUGGCAGCUCUGCAUGGCAG | 10.8 | 7.62 |  |  |
| AAUUGCGUUGGUGAGGCGGUUAAUGGCGAUACCAGCGUGGAAACACGCCCUUGGCAGCGCCAAAACAUGAGGAUCACCCAUGUUA |  |  | 73.5 | 200 |
| UCACAUGAGGAUCACCCAUGUACAGGCGAUACCAGCCGUACAUUGGGCCCUUGGCAGCGCAUCGAGACCUUUAUAAGCACCUCGG | 49.9 | 298 |  |  |
| UGCGAUUGCUCAGAUACCAGACAUGAGGAUCACCCAUGUACCAAGGUAAAGAAAUAACGUGUCCCUUGGCAGCUGAGCAAUCGCU |  |  | 10.2 | 98.4 |
| UUUUUCGCGGGUGAUACCAGCAAAGCUGUACUGGUCUGGUACAUGAGGAUCACCCAUGUUUGCCCUUGGCAGCGCUCGGGAGAAG |  |  | 29.5 | 71.9 |
| ACAUGAGGAUCACCCAUGUUCCUCGCCGAUACCAGUGAAGAAGAACGCCCUUGGCAGCGGAAAGAAUAUUUUGGAGAUGAGGUAU |  |  | 164 | 189 |
| AUUUACAUGGUCAUAUAUAUAUCGUCAGAUACCAGACGAGAUAUUGUCCCUUGGCAGCUGUUACAUGAGGAUCACCCAUGUAAUU |  |  | 85.8 | 83.7 |
| ACGAACUGUAGUGAUACCAGACACACAUGAGGAUCACCCAUGUUGUUAGCAUGGUGAAUAGUCCCUUGGCAGCACAGUUAGUUCG |  |  | 98.6 | 217 |
| AUAGUCUAGAGUGAUACCAGACAACAUGAGGAUCACCCAUGUAGCAUAUGGUUAUCAUGAGUCCCUUGGCAGCACGCAUGUAUAG |  |  | 12.3 | 55.8 |
